Measured values: ChEMBL document CHEMBL4406856, “Structure based design, synthesis and in vitro antitumour activity of tiazofurin stereoisomers with nitrogen functions at the C-2' or C-3' positions” (Eur J Med Chem, 2019)

What was measured:
K562 [1] = test: Induction of apoptosis in human K562 cells incubated for 24 hrs by annexin V FITC and propidium iodide staining based flow cytometry relative to control; assay type: functional; set-up: concentration or dose not given beside the values
K562 [2] = test: Antiproliferative activity against human K562 cells assessed as reduction in cell growth incubated for 72 hrs by MTT assay; assay type: functional, cell-based; details: K562, 72 h
Summary of the method: (§1)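 Colorimetric MTT assay on human tumour lines K562 (chronic myeloid leukemia), HL-60 (promyelocytic leukemia), Jurkat (T cell leukemia), Raji (Burkitt's lymphoma), HT-29 (colorectal adenocarcinoma), HeLa (cervix adenocarcinoma) and normal lung fibroblast MRC-5; cells exposed to compounds for 72 h.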

HL-60 = test: Antiproliferative activity against human HL60 cells assessed as reduction in cell growth incubated for 72 hrs by MTT assay; assay type: functional, cell-based; details: HL-60, 72 h
Summary of the method: as §1, with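 “h. IC50 taken as concentration giving 50% growth inhibition versus untreated control.” for “h.”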

Jurkat = test: Antiproliferative activity against human Jurkat cells assessed as reduction in cell growth incubated for 72 hrs by MTT assay; assay type: functional, cell-based
Summary of the method: as §1, with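 “h. IC50 taken as concentration giving 50% growth inhibition versus untreated control.” for “h.”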

Raji = test: Antiproliferative activity against human Raji cells assessed as reduction in cell growth incubated for 72 hrs by MTT assay; assay type: functional, cell-based; summary of the method: as §1
HT-29 = test: Antiproliferative activity against human HT-29 cells assessed as reduction in cell growth incubated for 72 hrs by MTT assay; assay type: functional, cell-based; details: HT-29, 72 h
Summary of the method: as §1, with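 “h. IC50 taken as concentration giving 50% growth inhibition versus untreated control.” for “h.”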

HeLa = test: Antiproliferative activity against human HeLa cells assessed as reduction in cell growth incubated for 72 hrs by MTT assay; assay type: functional, cell-based
Summary of the method: as §1, with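 “h. IC50 taken as concentration giving 50% growth inhibition versus untreated control.” for “h.”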

MRC5 = test: Cytotoxicity against human MRC5 cells assessed as reduction in cell viability incubated for 72 hrs by MTT assay; assay type: cell-based; details: MRC5, 72 h; summary of the method: as §1
K562 [3] = test: Cell cycle arrest in human K562 cells assessed as accumulation in G2/M phase incubated for 72 hrs by propidium iodide staining based flow cytometry (reference value: 15.45%); assay type: functional
Summary of the method: (§2)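 Exponentially growing K562 cells treated for 24 or 72 h, untreated cells as control; cells stained with propidium iodide and DNA content read by flow cytometry. Phase distribution (subG1, G0/G1, S, G2/M) taken from one-parameter histograms, subG1 scored as hypodiploid, apoptotic cells.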

K562 [4] = test: Cell cycle arrest in human K562 cells assessed as accumulation in S phase incubated for 72 hrs by propidium iodide staining based flow cytometry (reference value: 36.05%); assay type: functional; summary of the method: as §2
K562 [5] = test: Cell cycle arrest in human K562 cells assessed as accumulation in G0/G1 phase incubated for 72 hrs by propidium iodide staining based flow cytometry (reference value: 45.43%); assay type: functional; summary of the method: as §2
K562 [6] = test: Cell cycle arrest in human K562 cells assessed as accumulation in SubG1 phase incubated for 72 hrs by propidium iodide staining based flow cytometry (reference value: 3.07%); assay type: functional; summary of the method: as §2
K562 [7] = test: Induction of apoptosis in human K562 cells incubated for 72 hrs by annexin V FITC and propidium iodide staining based flow cytometry relative to control; assay type: functional; set-up: concentration or dose not given beside the values
Summary of the method: (§3)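 K562 cells treated for 72 h, stained with Annexin V-FITC/propidium iodide and analysed by flow cytometry. Apoptotic, necrotic and live fractions scored as percent of gated cells; specific apoptosis and specific necrosis calculated from these counts.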

K562 [8] = test: Induction of necrosis in human K562 cells incubated for 72 hrs by annexin V FITC and propidium iodide staining based flow cytometry relative to control; assay type: functional; set-up: concentration or dose not given beside the values; summary of the method: as §3
K562 [9] = test: Induction of apoptosis in human K562 cells assessed as Bcl2 level incubated for 72 hrs by Western blot analysis (reference value: 100%); assay type: functional
Summary of the method: (§4)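 K562 cells treated for 72 h; Bcl-2, BAX, caspase 3 precursor (32 kDa), caspase 3 active subunit (18 kDa) and PARP (112 and 85 kDa) measured by Western blot and expressed as % of untreated control.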

K562 [10] = test: Induction of apoptosis in human K562 cells assessed as Bax level incubated for 72 hrs by Western blot analysis (reference value: 100%); assay type: functional; summary of the method: as §4
K562 [11] = test: Induction of apoptosis in human K562 cells assessed as 32 kDa Caspase 3 precursor level incubated for 72 hrs by Western blot analysis (reference value: 100%); assay type: functional; summary of the method: as §4
K562 [12] = test: Induction of apoptosis in human K562 cells assessed as 18 kDa Caspase 3 active subunit level incubated for 72 hrs by Western blot analysis (reference value: 100%); assay type: functional; summary of the method: as §4
K562 [13] = test: Induction of apoptosis in human K562 cells assessed as 112 kDa PARP level incubated for 72 hrs by Western blot analysis (reference value: 100%); assay type: functional; summary of the method: as §4
K562 [14] = test: Induction of apoptosis in human K562 cells assessed as 85 kDa PARP level incubated for 72 hrs by Western blot analysis (reference value: 100%); assay type: functional; summary of the method: as §4
K562 [15] = test: Induction of necrosis in human K562 cells incubated for 24 hrs by annexin V FITC and propidium iodide staining based flow cytometry relative to control; assay type: functional; set-up: concentration or dose not given beside the values
K562 [16] = test: Cell cycle arrest in human K562 cells assessed as accumulation in G2/M phase incubated for 24 hrs by propidium iodide staining based flow cytometry (reference value: 14.29%); assay type: functional; summary of the method: as §2
K562 [17] = test: Cell cycle arrest in human K562 cells assessed as accumulation in S phase incubated for 24 hrs by propidium iodide staining based flow cytometry (reference value: 48.38%); assay type: functional; summary of the method: as §2
K562 [18] = test: Cell cycle arrest in human K562 cells assessed as accumulation in G0/G1 phase incubated for 24 hrs by propidium iodide staining based flow cytometry (reference value: 36.28%); assay type: functional; summary of the method: as §2
K562 [19] = test: Cell cycle arrest in human K562 cells assessed as accumulation in sub-G1 phase incubated for 24 hrs by propidium iodide staining based flow cytometry (reference value: 1.05%); assay type: functional; summary of the method: as §2
K562 [20] = test: Cell cycle arrest in human K562 cells assessed as decrease in cell accumulation at G2/M phase incubated for 72 hrs by propidium iodide staining based flow cytometry relative to tiazofurin; assay type: functional; summary of the method: as §2
K562 [21] = test: Induction of apoptosis in human K562 cells incubated for 72 hrs by annexin V FITC and propidium iodide staining based flow cytometry relative to tiazofurin; assay type: functional; summary of the method: as §3

IC50 (K562 [2]) [µM] | IC50 (HL-60) [µM] | IC50 (Jurkat) [nM] | IC50 (Raji) [µM] | IC50 (HT-29) [nM] | IC50 (HeLa) [µM] | Structure (SMILES) | Activity (K562 [1]) [%] | IC50 (MRC5) [µM] | Activity (K562 [3]) [%] | Activity (K562 [4]) [%] | Activity (K562 [5]) [%] | Activity (K562 [6]) [%] | Activity (K562 [7]) [%] | Activity (K562 [8]) [%] | Activity (K562 [9]) [%] | Activity (K562 [10]) [%] | Activity (K562 [11]) [%] | Activity (K562 [12]) [%] | Activity (K562 [13]) [%] | Activity (K562 [14]) [%] | also measured
1.97 | 1.02 | 40 | 1.03 | 23400 | 1.03 | NC(=O)c1csc([C@@H]2O[C@H](CO)[C@@H](O)[C@@H]2N)n1 | 7.07 | > 100 | 10.79 | 34.2 | 37.94 | 17.08 | 23.39 | 9.82 | 414.66 | 193 | 1144.41 | 153.73 | 387.73 | 570.91 | Activity (K562 [15]): 9.58%; Activity (K562 [16]): 9.11%; Activity (K562 [17]): 52.43%; Activity (K562 [18]): 36.67%; Activity (K562 [19]): 2.58%; fold change (FC) (K562 [20]): 2 - 2.4; fold change (FC) (K562 [21]): 2
– | – | – | – | 150 | – | COc1cccc2c1C(=O)c1c(O)c3c(c(O)c1C2=O)C[C@@](O)(C(=O)CO)C[C@@H]3O[C@H]1C[C@H](N)[C@H](O)[C@H](C)O1 [DOXORUBICIN] | – | – | – | – | – | – | – | – | – | – | – | – | – | – | –
6.28 | 7.55 | > 100000 | 40.5 | 2480 | 29.9 | [N-]=[N+]=N[C@H]1[C@H](O)[C@@H](CO)O[C@H]1c1nc(C(N)=O)cs1 | 12.47 | > 100 | 13.6 | 35.15 | 37.65 | 13.59 | 12.86 | 6.24 | 35.23 | 186.25 | 3222.35 | 156.25 | 355.91 | 169.74 | Activity (K562 [15]): 1.26%; Activity (K562 [16]): 20.75%; Activity (K562 [17]): 47.46%; Activity (K562 [18]): 29.73%; Activity (K562 [19]): 2.32%; fold change (FC) (K562 [20]): 2 - 2.4
